Data reported in ChEMBL document CHEMBL4007439, “Design, Synthesis, and Evaluation of a Novel Series of Oxadiazine Gamma Secretase Modulators for Familial Alzheimer's Disease” (J Med Chem, 2017).
The source made the active and inactive calls. The calls are words filed in the database; no cut-off is given here.

Tests used:
Mus musculus = test: Reduction in amyloid beta 42 levels in mouse brain at 30 mg/kg, po measured at 6 hrs post dose by ELISA; type: functional
How it was run: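 Single oral dose of 30 mg/kg; brain (mouse, rat) and rat CSF Aβ42 and Aβ37 measured 6 h post-dose, expressed relative to vehicle; total and free brain drug levels and brain:plasma ratio taken at the same time.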

[1] = Modulation of gamma-secretase in human H4 cells expressing human APP751 assessed as inhibition of amyloid beta 42 production incubated overnight by sandwich ELISA; type: cell-based
How it was run: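 Aβ42 EC50 in H4 cells overexpressing WT human APP751; each value is the average of n > 2 assays, each run in duplicate.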

[2] = Unbound intrinsic clearance in rat hepatocytes; type: ADME, cell-based, Hepatocyte
[3] = Modulation of gamma-secretase (unknown origin); design: species or system Homo sapiens

COc1cc(C2=NOC[C@H](COc3ccc(Cl)cc3C(F)(F)F)N2)ccc1-n1cnc(C)c1
Activity (Mus musculus): inactive
EC50 ([1]; Homo sapiens): 109 nM

COc1nc(C2=NOC[C@H](COc3ccc(F)cc3C)N2)ccc1-c1ccnc(C)c1
CL free [2]: 195.5 L/h/kg
EC50 ([1]; Homo sapiens): 98 nM

COc1nc(C2=NOCC3CN(c4ccc(Cl)cc4C(F)(F)F)CCN23)ccc1-n1cnc(C)c1 (single isomer, unassigned; (-))
EC50 [1]: 307 nM

COc1cc(C2=NOC[C@H](COc3ccc(F)cc3C)N2)ccc1-n1cnc(C)c1
Activity (Mus musculus): inactive
EC50 ([1]; Homo sapiens): 230 nM

COc1nc(C2=NOC[C@H](COc3ccc(F)cc3C)N2)ccc1-c1cnc(C)s1
EC50 ([1]; Homo sapiens): 1270 nM

COc1nc(C2=NOC[C@H](COc3ccc(F)cc3C)N2)ccc1-n1cnc(Cl)c1
CL free [2]: 246.3 L/h/kg
EC50 ([1]; Homo sapiens): 72 nM

COc1cc(C2=NOC[C@@H](COc3ccc(F)cc3C)N2)ccc1-n1cnc(C)c1
Activity (Mus musculus): inactive
EC50 ([1]; Homo sapiens): 2890 nM

COc1nc(C2=NOC[C@H](COc3ccc(F)cc3C)N2)ccc1-c1cnn(C)c1
EC50 ([1]; Homo sapiens): 604 nM

COc1cc(C2=NOC[C@H](COc3ccc(F)cc3C)N2)ccc1-c1ccnc(C)c1
Activity (Mus musculus): inactive
EC50 ([1]; Homo sapiens): 109 nM

COc1nc(C2=NOC[C@H](COc3ccc(F)cc3C)N2)ccc1-c1ocnc1C
EC50 ([1]; Homo sapiens): 1360 nM

COc1nc(C2=NOC[C@H]3[C@@H](Oc4ccc(F)cc4C)CCCN23)ccc1-n1cnc(C)c1
EC50 ([1]; Homo sapiens): > 3000 nM

COc1cc(N2CCC(C(=O)N3CCC[C@@H](Oc4ccc(Cl)cc4C(F)(F)F)C3)CC2)ccn1
EC50 [3]: 35 nM
